The full list was thinned out, with hits kept by preference.
Mdm2 ligase inh – MDM2-luciferase reporter signal enhancers, primary screen, MDM2 E3 ligase inhibitor project, cell-based, luminescence, 1536-well. cell-based MDM2 ubiquitination luciferase reporter, 2 h; 0 = plate control, 100 = twice control, blank-subtracted. signal enhancement, % at 5 µM. 210,000 tested, 0.11% active;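 active = signal enhancement of 30% or more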;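 note: luminescence tracks abundance of the self-degrading MDM2-luciferase fusion protein; higher signal means inhibition of MDM2 E3 ligase activity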
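Test system: stable mammalian line carrying autodegrading MDM2–luciferase fusion reporter; quantity: 2000 cells in each well; times: 4 h cell settling then 2 h compound exposure, 37 °C; detection: luminescence with SteadyLite reagent, 15 min at room temperature; evaluation: percent signal gain over controls, blank-subtracted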
S1P4 ag – S1P4 receptor agonists, primary screen, cell-based; S1P4-expressing cell line, agonist reporter assay; activation, % at 4.98 µM; 220,000 tested, 0.35% active; AID 1509, 2009; in the data active = activation above about 11%
Lmaj promast – Leishmania major promastigote growth inhibition, primary screen; Leishmania major promastigotes, resazurin fluorescence viability; inhibition, % at 10 µM; 200,000 tested, 9% active; AID 1063, 2008; in the data active = inhibition above about 50%;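 note: promastigotes grown with compound for 44 hours at 28 °C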
S1P4 antagonist – S1P4 receptor antagonists, primary screen, cell-based; S1P4-expressing cells, antagonist mode, reporter read-out; inhibition, % at 4.98 µM; 220,000 tested, 0.26% active; Sphingosine 1-phosphate receptor 4 (Homo sapiens), O95977; in the data active = inhibition above about 29%
S1P3 antagonist – S1P3 receptor antagonists, primary screen, cell-based | Sphingosine 1-phosphate receptor 3 (Homo sapiens), Q99500 | 170,000 tested, 0.27% active | CHO S1P3 NFAT-BLA reporter, FRET fluorescence, antagonist mode | inhibition, % at 4.98 µM | AID 485, 2006;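 active = inhibition above the plate cutoff, the mean inhibition of test wells on that plate plus 3 SD, cut at about 28% in these data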;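 note: cells challenged with S1P at its EC80 of 0.8 µM; blue over green emission ratio from cleaved BLA substrate after 4 h stimulation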
Target sequence (Q99500 whole entry, looked up): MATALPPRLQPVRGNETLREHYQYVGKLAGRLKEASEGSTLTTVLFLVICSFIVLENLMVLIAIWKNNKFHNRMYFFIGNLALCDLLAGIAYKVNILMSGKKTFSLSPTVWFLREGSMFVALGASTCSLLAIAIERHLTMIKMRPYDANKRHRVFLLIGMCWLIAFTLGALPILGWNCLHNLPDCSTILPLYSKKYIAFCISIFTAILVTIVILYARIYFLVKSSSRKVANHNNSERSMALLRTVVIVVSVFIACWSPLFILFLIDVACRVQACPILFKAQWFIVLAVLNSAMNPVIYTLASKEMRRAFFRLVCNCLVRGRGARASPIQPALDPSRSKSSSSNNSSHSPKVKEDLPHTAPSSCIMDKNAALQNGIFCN
Large screens that a line does not name were inactive.

CCOC(=O)c1c(C)n(C)c2ccc(OCC(O)Cn3c(C)nc4ccccc43)cc12 (stereo not given)	none
O=C(NCCCN1CCOCC1)c1ccc(Br)s1	none
Cc1ccc(C(=O)NC(=S)N2CCN(C(=O)OC(C)(C)C)CC2)cc1Br	none
CCOC(=O)C1=C(C)Nc2sc(C(=O)c3ccc(C)cc3)c(N)c2C1c1ccc(C(=O)OC)cc1 (stereo not given)	Lmaj promast 81
O=C(CN1C(=O)CCC1=O)Nc1nc(-c2ccc(Oc3ccccc3)cc2)cs1	none
CCOC(=O)c1cc(-c2ccccc2)n(CC(=O)Nc2ccc(OC)cc2)c1C	Lmaj promast 51
COc1ccc(NS(=O)(=O)c2cccc(NC(=O)NCCCl)c2)cc1	Lmaj promast 71
COc1ccc(N2CCN(c3nc(-c4cccs4)nc4ccccc34)CC2)cc1	none
CCOc1ccc(NC(=S)NCCCn2ccnc2)cc1	Lmaj promast 83
CC1CC(C)(C)NC(=S)N1CCCC(=O)Nc1ccc(Br)cc1 (stereo not given)	none
Cc1ccc(-c2[nH]ncc2/C=N/n2c(COc3ccccc3)nc3ccccc3c2=O)cc1	none
CCN1CCCC1CN(Cc1cc2c(C)cc(C)cc2[nH]c1=O)C(=O)NC1CCCCC1 (stereo not given)	Lmaj promast 59
Cc1cccc2cc(CN(CC3CCCO3)C(c3nnnn3Cc3ccco3)C(C)C)c(=O)[nH]c12 (stereo not given)	Lmaj promast 50
CN1CCN(S(=O)(=O)c2ccc(Cc3ccc(S(=O)(=O)N4CCN(C)CC4)cc3)cc2)CC1	Lmaj promast 64.7
COc1ccc(-c2nnc(SCC(=O)N(Cc3ccccc3)C(C)(C)C)o2)cc1OC	Lmaj promast 57
COc1cccc(C(c2sc3nc(C)nn3c2O)N2CCc3ccccc3C2)c1 (stereo not given)	none
CC(O)CNCCCOc1cccc(C(F)(F)F)c1 (stereo not given)	Lmaj promast 67
COc1ccc(NC(=O)N2CCCCC2c2cccnc2)cc1 (stereo not given)	Lmaj promast 85
COC(=O)N=Nc1c(O)[nH]c2ccc(Br)cc12	none (no result: Lmaj promast)
C=CCN1C=C/C(=C\C=C(C#N)C#N)c2ccccc21	Lmaj promast 70
O=C(c1ccc2c(c1)OCO2)N1CCC2(CC1)Oc1ccc(Cl)cc1C(=O)C21CC(c2ccccc2)=NO1 (stereo not given)	none (no result: S1P4 ag, Lmaj promast, S1P4 antagonist, S1P3 antagonist)
COc1cc(CNCCc2ccc(S(N)(=O)=O)cc2)ccc1OCc1ccc(Cl)cc1	Lmaj promast 100 (no result: S1P3 antagonist)
CCCC(=O)N1CCN(c2ccc(NC(=O)c3cc4ccccc4o3)cc2Cl)CC1	Lmaj promast 60.1
COc1ccccc1NC(=O)N1CCCC(C(=O)Nc2cccc(C)c2C)C1 (stereo not given)	none
Cc1sc2c(c1C)C(=O)/C(=C\Nc1ccncc1)S(=O)(=O)N2C	none (no result: Lmaj promast)
CCOC(=O)COc1c(Br)cc(/C=C2\SC(=O)N(CC(=O)N3CCCC3)C2=O)cc1OC	none (no result: S1P3 antagonist)
C#CCSc1nnc(CSc2nc3ccccc3s2)n1-c1ccccc1	Lmaj promast 50.5 (no result: S1P3 antagonist)
COC(=O)c1ccccc1NC(=O)C1CC(c2ccccc2O)=NO1 (stereo not given)	none
CCCC(=O)N(c1ccc(C(=O)O)cc1)c1nc(-c2ccccc2)c(C)s1	none
CCN(CC)CC(=O)Nc1c(C)cc(C)cc1C	none (no result: Mdm2 ligase inh, S1P4 ag, S1P4 antagonist, S1P3 antagonist)
COCC1CCCCN1Cc1cn[nH]c1-c1ccc2cc(OC)ccc2c1 (stereo not given)	none
COc1cc2c(cc1OC)C1C(C(=O)Nc3ccccc3N3CCN(C)CC3)c3ccccc3C(=O)N1CC2 (stereo not given)	none
O=C(NCCc1c[nH]c2ccccc12)C(=O)NCC1OCCN1S(=O)(=O)c1ccccc1 (stereo not given)	Lmaj promast 70
CCNC(=S)N(CCc1c(C)[nH]c2ccccc12)Cc1cc(OC)c(OC)c(OC)c1	none (no result: Mdm2 ligase inh)
Cn1c(NCCCN2CCOCC2)nc2c1c(=O)n(Cc1ccc(Cl)cc1Cl)c(=O)n2C	Lmaj promast 90
O=C(Nc1ccc(Cc2ccncc2)cc1)C1CCC(N2C(=O)C3C4C=CC(C5CC45)C3C2=O)CC1 (stereo not given)	Lmaj promast 52 (no result: S1P3 antagonist)
O=C(c1ccco1)N1CCCN(Cc2nc(-c3ccc4c(c3)OCO4)no2)CC1	none
COc1cccc(CNC(=O)c2cccc(Br)c2)c1	Lmaj promast 54
CC(/C=C/c1ccccc1)=N/NC(=O)CNC(=O)c1ccccc1F	none
O=C(N/N=C/c1ccc(F)cc1)c1ccc(OCc2ccccc2)cc1	none (no result: Lmaj promast)
CCC(C(=O)N1CCc2ccccc2C1)n1nc(C)n2c(cc3occc32)c1=O (stereo not given)	none
COc1ccc(-c2nc(-c3ccccn3)ncc2S(C)(=O)=O)cc1	none
Cc1ccc2c(Cl)cc(Cl)c(OCC(=O)Nc3cc(S(=O)(=O)N(C)C)ccc3C)c2n1	Lmaj promast 69
Cc1nn(-c2ccccc2)c(N2CCCC2)c1/C=N/NC(=S)Nc1cc(C(F)(F)F)ccc1Cl	none
Cc1ccc(C(C)C)c(OCc2ccc(C(=O)N/N=C/c3ccc(O)cc3O)cc2)c1	Lmaj promast 100.4
Cc1cccc(OC2CCN(Cc3nc(CC4CC4)no3)CC2)c1	none
Cc1ccc(C(c2nnnn2Cc2cccs2)N2CCN(C(=O)c3ccco3)CC2)cc1 (stereo not given)	Lmaj promast 58
O=C1OC(/C=C/c2ccc(Cl)cc2)=NC/1=C/c1ccco1	none
O=[N+]([O-])c1cccc(/C=N/n2cnnc2)c1O	Lmaj promast 68
CCOC(=O)NC(=O)CSc1nnnn1-c1ccccc1	none
O=C(NCc1ccccn1)c1cc(-c2ccccc2Cl)nc2ccccc12	Lmaj promast 87
O=C(NCCSc1ccccc1)c1ccc(CN2CCOCC2)cc1	none (no result: Lmaj promast)
O=S(=O)(NCc1cc(-c2ccccc2)no1)c1ccccc1	none
Cc1cc(=O)n2nc(N3CCCC3C(=O)NCCCN3CCCCC3)sc2n1 (stereo not given)	none
O=C1CN(c2nc(-c3cccs3)nc3sc4c(c23)CCCC4)CCN1	Lmaj promast 76
CN(c1ccccc1)S(=O)(=O)c1ccc(C(=O)Nc2nnc(C3CC3)o2)cc1	Lmaj promast 98
CC(/C=C1\N=C(SCc2ccccc2)SC1=O)=C\c1ccccc1	none
O=C(CSc1ccc2ccccc2c1)Nc1ncccn1	none
COc1cccc(CNC(=O)C(=O)NCC2CCCO2)c1 (stereo not given)	none (no result: S1P3 antagonist)
CN(C)c1ccc(/C=C2\C(=N)N3C(=NC2=O)Sc2cc(S(C)(=O)=O)ccc23)cc1	none (no result: Lmaj promast)

High-throughput results from PubChem BioAssay.
